Measured values as given in article PMC3191534 (Translational stroke research, 2011).
“Also recorded” adds a separate entry of the source. Like-named read-outs stand apart in the source and are kept apart here. Marks after values point to notes of the source that are not given here.

How the values were obtained:
[1] = system: Salmonella typhimurium TA100; experiment: Ames genotoxicity test, TA100; assay type: cell-based
[2] = system: Salmonella typhimurium TA989; experiment: Ames genotoxicity test, TA989; assay type: cell-based
[3] = Metabolic stability in human and animal liver microsomes, stated across species; assay type: in vitro ADME, dog, rat, mouse
[4] = dog, microsomes
[5] = rat, microsomes
[6] = system: H4IIE rat hepatoma cell line; experiment: CeeTox analysis, cellular toxicity panel; assay type: cell-based
P-glycoprotein (PgP) = experiment: P-glycoprotein; assay type: cell-based, rat; details: 50 μM
Summary of the method: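 H4IIE cells were exposed to the test compound at a single concentration (50 μM), with and without the PgP inhibitor cyclosporin A. Toxicity was measured by MTT assay and expressed as % control for each condition. The % difference was taken as the PgP interaction measure. The compound came from a DMSO stock, with a DMSO control, in a blinded contract CeeTox study.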

[7] = system: rat intraluminal suture stroke model; details: cited from earlier work
[8] = system: free radical-induced peroxidation; details: in vitro; cited from earlier work
HT22 cells [9] = experiment: HT22 cell ATP content in the in vitro ischemia assay; assay type: cell-based; details: 20 μM IAA; highest dose tested (10 μM)
HT22 cells [10] = experiment: Oxidative glutamate toxicity; assay type: cell-based
Summary of the method: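 HT22 cells (DMEM, 10% FCS) were given the test compound, then 5 mM glutamate 30 min later to deplete GSH. Cell survival was measured 24 h after glutamate. Experiments were repeated at least three times in triplicate, shown as mean ± SD, and analysed by ANOVA with Bonferroni's test (P<0.05).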

HT22 hippocampal cells = experiment: HT22 neuroprotection, IAA or oxidative glutamate toxicity assays stated together; assay type: cell-based; details: read-out: EC50, neuroprotection, either IAA or oxidative glutamate toxicity assay
[11] = human, microsomes
[12] = microsomes
[13] = rat, in vivo; cited from earlier work
HT22 hippocampal neurons = experiment: In vitro ischemia assay; assay type: cell-based
Summary of the method: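 HT22 cells were grown in DMEM with 10% FCS and seeded at 5×10^3 cells/well. Next day they were switched to DMEM with 7.5% DFCS and given 20 μM iodoacetic acid ± test compound for 2 h, then fresh IAA-free medium with compound for 20 h. MTT (5 μg/ml) ran 4 h at 37°C, was solubilised in 50% DMF/20% SDS pH 4.7, and A570 was read next day. Runs were done ≥3 times in triplicate; ANOVA/Bonferroni.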

[14] = oxidative glutamate toxicity assay

Nc1ccc2cc3ccccc3cc2c1 [2-aminoanthracene, reference compound]
Mean no. of positive wells ([1]; TA100+S9, positive control): 48.00
Mean no. of positive wells ([1]; TA100−S9, positive control): 48.00
Mean no. of positive wells ([2]; TA989+S9, positive control): 48.00
Mean no. of positive wells ([2]; TA989−S9, positive control): 36.00

C[C@]12CC[C@H]3[C@@H](CCC4=CC(=O)CC[C@@]43C)[C@@H]1CC[C@@H]2O [testosterone, reference compound]
half-life ([3]; human): 10 to 32 min

Stilbazulenyl nitrone [STAZN]
Half-life t1/2 [4]: 71 min
Percent remaining of initial compound ([4]; 10 min): 56.2%
Percent remaining of initial compound ([4]; 20 min): 65.5%
Percent remaining of initial compound ([4]; 0.5 h): 54.5%
Percent remaining of initial compound ([4]; 1 h): 47.6%
drug metabolized ([4]; 1 h): approximately 50%
Half-life t1/2 [5]: > 60 min
Half-life t1/2, calculated value in parentheses [5]: 95 min
Percent remaining of initial compound ([5]; 10 min): 82.4%
Percent remaining of initial compound ([5]; 20 min): 76.6%
Percent remaining of initial compound ([5]; 0.5 h): 80.3%
drug metabolized ([5]; 0.5 h): 20%
Percent remaining of initial compound ([5]; 1 h): 122 ^d %
decrease in cellular ATP content ([6]; H4IIE cells, 300 μM): ~35%
ATP TC50 ([6]; H4IIE cells, 24 h): >300 µM
Cell number TC50 ([6]; H4IIE cells, 24 h): >300 µM
MTT TC50 ([6]; H4IIE cells, 24 h): >300 µM
MemTox TC50 ([6]; H4IIE cells, 24 h): >300 µM
Total GSH TC50 ([6]; H4IIE cells, 24 h): >300 µM
TC50 for all general toxicity measures ([6]; H4IIE cells, 24 h, all assays): > 300 µM
Membrane lipid peroxidation ([6]; H4IIE cells, measured as 8-isoprostane): 0
therapeutic safety window (efficacy/toxicity ratio) ([6]; in vitro, HT22 EC50 vs CeeTox toxicity): 60–150 fold
interaction with PgP transporters (P-glycoprotein (PgP)): low-level interaction
% Control (compound + CSA) (P-glycoprotein (PgP); MTT, H4IIE cells, with cyclosporin A): 83.4%
% Control (compound) (P-glycoprotein (PgP); MTT, H4IIE cells, without CSA): 100.3%
% Difference (P-glycoprotein (PgP); without vs with CSA): 16.9%
effect on behavior [7]: improved behavior measured up to 30 days following ischemia
effect on infarct volume [7]: reduced infarct volume in a dose- and time-dependent manner
neuroprotective doses, times lower than NXY-059 [7]: 300–600 times
potency relative to NXY-059 at inhibiting free radical-induced peroxidation [8]: 300 times
effect on IAA-induced ATP loss (HT22 cells [9]): significantly attenuate IAA-induced ATP loss
concentration at which significance was first achieved (HT22 cells [10]; 5 mM glutamate, HT22 cells): 5 µM
increase in survival (HT22 cells [10]; [14]): 416%
maximal level of protection, of total cell survival (HT22 cells [10]; [14]): ~52%
EC50 (HT22 hippocampal cells): 1 to 5 µM
Half-life t1/2 [11]: 78 min
Percent remaining of initial compound ([11]; 10 min): 57.7%
Percent remaining of initial compound ([11]; 20 min): 39.7%
Percent remaining of initial compound ([11]; 0.5 h): 46.9%
Percent remaining of initial compound ([11]; 1 h): 49.1%
drug metabolized ([11]; 1 h): approximately 50%
Mean no. of positive wells ([1]; TA100+S9, .001963 mg/ml): 7.33
Mean no. of positive wells ([1]; TA100+S9, .003906 mg/ml): 6.33
Mean no. of positive wells ([1]; TA100+S9, .007813 mg/ml): 6.67
Mean no. of positive wells ([1]; TA100+S9, .015625 mg/ml): 6.33
Mean no. of positive wells ([1]; TA100+S9, .03125 mg/ml): 10.67
Mean no. of positive wells ([1]; TA100+S9, .0625 mg/ml): 8.67
mutagenicity (Ames test outcome) ([1]; TA100, with or without S9, up to 0.0625 mg/ml (0.106 mM)): lack of mutagenicity; also recorded: not mutagenic
Mean no. of positive wells ([1]; TA100−S9, .001963 mg/ml): 5.00
Mean no. of positive wells ([1]; TA100−S9, .003906 mg/ml): 3.67
Mean no. of positive wells ([1]; TA100−S9, .007813 mg/ml): 6.33
Mean no. of positive wells ([1]; TA100−S9, .015625 mg/ml): 7.33
Mean no. of positive wells ([1]; TA100−S9, .03125 mg/ml): 5.00
Mean no. of positive wells ([1]; TA100−S9, .0625 mg/ml): 5.67
Half-life t1/2 [12]: < 10 min
Half-life t1/2, calculated value in parentheses ([12]; mouse): 27 min
Percent remaining of initial compound ([12]; mouse, 10 min): 17.2%
Percent remaining of initial compound ([12]; mouse, 20 min): 19.8%
Percent remaining of initial compound ([12]; mouse, 0.5 h): 10.0%
Percent remaining of initial compound ([12]; mouse, 1 h): 13.8%
drug metabolized ([12]; mouse, 1 h): 86%
Mean no. of positive wells ([2]; TA989+S9, .001963 mg/ml): 2.33
Mean no. of positive wells ([2]; TA989+S9, .003906 mg/ml): 1.33
Mean no. of positive wells ([2]; TA989+S9, .007813 mg/ml): 5.00
Mean no. of positive wells ([2]; TA989+S9, .015625 mg/ml): 3.00
Mean no. of positive wells ([2]; TA989+S9, .03125 mg/ml): 4.00
Mean no. of positive wells ([2]; TA989+S9, .0625 mg/ml): 2.33
mutagenicity (Ames test outcome) ([2]; TA989, with or without S9, up to 0.0625 mg/ml (0.106 mM)): lack of mutagenicity; also recorded: not mutagenic
Mean no. of positive wells ([2]; TA989−S9, .001963 mg/ml): 1.33
Mean no. of positive wells ([2]; TA989−S9, .003906 mg/ml): 1.33
Mean no. of positive wells ([2]; TA989−S9, .007813 mg/ml): 0.33
Mean no. of positive wells ([2]; TA989−S9, .015625 mg/ml): 0.67
Mean no. of positive wells ([2]; TA989−S9, .03125 mg/ml): 0.00
Mean no. of positive wells ([2]; TA989−S9, .0625 mg/ml): 0.67
circulating half-life t1/2, first phase of biexponential decline in blood levels [13]: 28 min
half-life [3]: 60 to 78 min
increase in survival (HT22 hippocampal neurons; IAA assay): 621%
maximal level of protection, of total cell survival (HT22 hippocampal neurons; IAA assay): approximately 60%
EC50 (HT22 hippocampal neurons; read-out: EC50, neuroprotection in the IAA assay, estimated, 20 μM IAA, HT22 cells): ~1 µM
